Experiments:
[1] = molecular target: T1, Solute carrier family 22 member 1 (Homo sapiens, UniProt O15245); test: Inhibition of human OCT1 expressed in HEK293 cells assessed as Asp+ uptake after 10 mins by fluorescence assay; format: cell-based; conditions: for inhibition (INH): human, hek293, 10 min
T1 sequence (O15245 whole entry): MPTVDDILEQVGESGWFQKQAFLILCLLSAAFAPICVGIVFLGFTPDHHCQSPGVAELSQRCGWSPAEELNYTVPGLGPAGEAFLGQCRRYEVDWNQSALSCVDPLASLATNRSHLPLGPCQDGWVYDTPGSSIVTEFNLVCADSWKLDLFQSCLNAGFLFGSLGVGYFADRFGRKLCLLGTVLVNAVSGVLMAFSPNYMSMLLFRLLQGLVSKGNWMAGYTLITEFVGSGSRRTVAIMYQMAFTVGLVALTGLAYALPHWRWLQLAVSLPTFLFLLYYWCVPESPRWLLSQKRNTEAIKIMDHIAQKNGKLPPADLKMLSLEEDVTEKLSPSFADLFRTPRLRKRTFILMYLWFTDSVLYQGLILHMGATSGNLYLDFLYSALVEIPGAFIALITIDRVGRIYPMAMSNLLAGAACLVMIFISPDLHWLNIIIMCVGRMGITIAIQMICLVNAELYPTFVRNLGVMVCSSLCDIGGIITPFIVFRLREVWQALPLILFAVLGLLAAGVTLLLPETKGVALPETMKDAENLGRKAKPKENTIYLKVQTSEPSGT
Method in brief: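 Stably transfected HEK293 cells (human OAT1, OAT3, OCT1, OCT2, OATP1B3, OATP2B1) and mock cells were assayed 16 h after seeding in HEPES uptake buffer, pH 7.2, with fluorescent probe ± compound. Incubation was 5 min for OAT1/3 and OATPs, and 10 min for OCT1/2. Reference inhibitors were probenecid (OATs), quinine (OCTs) and rifampicin (OATPs). Uptake was stopped with ice-cold PBS and cells were lysed in Tris/Triton. Fluorescence was normalised to BCA protein; triplicates, repeated 2–3 times.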

[2] = Drug uptake in mock transfected HEK293 cells by HPLC-UV assay; format: ADME, cell-based; conditions: human
[3] = Ratio of CA4 aqueous solubility to test compound aqueous solubility; format: physicochemical; conditions: buffer
[4] = molecular target: T2, Solute carrier organic anion transporter family member 2B1 (Homo sapiens, UniProt O94956); test: Substrate activity at human OATP2B1 expressed in HEK293 cells assessed as compound uptake by HPLC-UV method relative to control; format: ADME, cell-based
T2 sequence (O94956 whole entry): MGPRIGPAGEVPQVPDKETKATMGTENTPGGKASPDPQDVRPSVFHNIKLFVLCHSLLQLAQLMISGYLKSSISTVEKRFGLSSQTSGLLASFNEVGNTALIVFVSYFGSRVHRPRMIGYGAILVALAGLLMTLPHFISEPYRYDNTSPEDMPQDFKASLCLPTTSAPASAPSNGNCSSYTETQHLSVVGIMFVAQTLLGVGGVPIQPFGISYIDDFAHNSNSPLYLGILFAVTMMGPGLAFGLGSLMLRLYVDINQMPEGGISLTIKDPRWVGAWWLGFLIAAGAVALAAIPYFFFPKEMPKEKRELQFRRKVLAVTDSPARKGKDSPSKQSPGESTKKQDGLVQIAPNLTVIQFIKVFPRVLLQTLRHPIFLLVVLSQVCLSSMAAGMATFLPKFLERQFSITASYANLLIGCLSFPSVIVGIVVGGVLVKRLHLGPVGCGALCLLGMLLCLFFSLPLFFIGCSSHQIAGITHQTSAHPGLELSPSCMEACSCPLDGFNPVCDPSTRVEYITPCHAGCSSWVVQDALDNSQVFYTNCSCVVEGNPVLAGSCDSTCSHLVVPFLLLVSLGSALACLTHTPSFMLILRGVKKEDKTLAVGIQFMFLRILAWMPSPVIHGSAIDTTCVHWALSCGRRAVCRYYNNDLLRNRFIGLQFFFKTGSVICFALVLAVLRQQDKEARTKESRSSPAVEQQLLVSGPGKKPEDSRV

Mus musculus = test: Ratio of compound MTD to CA4 MTD in ip dosed DBA/2 mouse assessed as reduction in 15% body weight administered as daily dose for 3 days; format: ADME, organism-based; conditions: in vivo, 72 h
[5] = molecular target: T2, Solute carrier organic anion transporter family member 2B1; test: Substrate activity at human OATP2B1 expressed in HEK293 cells assessed as compound uptake in presence of OATP2B1 inhibitor rifampicin by HPLC-UV method; format: ADME, cell-based
[6] = Drug uptake in mock transfected HEK293 cells in presence of OATP2B1 inhibitor rifampicin by HPLC-UV method; format: ADME, cell-based; conditions: human
HT-29 = test: […] for human HT-29 cells assessed as reduction in cell viability after 72 hrs by MTT assay; format: functional
Method in brief: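 HT29 cells were cultured in RPMI-1640 with glutamine and 10% FBS, seeded at 2000–7500 cells/well, and exposed for 72 h to drug in DMSO (final DMSO <0.1%). MTT was added at 0.83 mg mL−1 final and incubated overnight, then cells were lysed in SDS/HCl and read at 570 nm. Survival was expressed as percent of drug-free control; five replicate wells.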

COc1ccc(/C=C\c2cc(OC)c(OC)c(OC)c2)cc1O [COMBRETASTATIN A4]
IC50 [1]: > 200 µM | inhibition (INH) [1]: Dose-dependent effect | Drug uptake [2]: Active

COc1ccc(/C=C\c2cc(OC)c(OC)c(OC)c2)cc1O[C@@H]1O[C@H](CO)[C@@H](O)[C@H](O)[C@H]1O
Ratio [3]: 610 | Drug uptake [4]: 60% | IC50 [1]: > 200 µM | inhibition (INH) [1]: Dose-dependent effect | Ratio (Mus musculus): 16 | Drug uptake [5]: Active | Drug uptake [6]: Active | Ratio IC50 (HT-29): 9.59
